Measurements from ChEMBL document CHEMBL1136952, “Inhibition of staphyloxanthin virulence factor biosynthesis in Staphylococcus aureus: in vitro, in vivo, and crystallographic results” (J Med Chem, 2009).

How the values were obtained:
[1] = target: T1, 4,4'-diapophytoene synthase (Staphylococcus aureus, UniProt A9JQL9); test: Inhibition of Staphylococcus aureus histidine tagged dehydrosqualene synthase expressed in Escherichia coli BL21 (DE3) cells by continuous spectrophotometric assay
T1 sequence (A9JQL9 whole entry): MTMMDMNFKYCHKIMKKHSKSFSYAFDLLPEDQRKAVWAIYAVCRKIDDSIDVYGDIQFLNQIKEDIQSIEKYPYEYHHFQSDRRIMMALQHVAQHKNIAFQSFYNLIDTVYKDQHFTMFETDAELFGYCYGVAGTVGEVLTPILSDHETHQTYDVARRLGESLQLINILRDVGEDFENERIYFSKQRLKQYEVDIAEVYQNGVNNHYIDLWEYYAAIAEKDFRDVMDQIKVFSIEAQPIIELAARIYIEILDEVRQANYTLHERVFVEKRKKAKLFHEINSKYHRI
Summary of the method: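 His-tagged CrtM purified on Ni-NTA. Compounds were preincubated with 2 μg enzyme for 30 min at 20 °C. Phosphate release was followed continuously by a coupled spectrophotometric assay. IC50 came from a dose-response fit, and Ki was derived from IC50, substrate concentration and the CrtM kinetic constant.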

Squalene synthase = target: T2, Squalene synthase (Homo sapiens, UniProt P37268); test: Inhibition of human recombinant squalene synthase expressed in Escherichia coli cells assessed as conversion of [3H]FPP to squalene by liquid scintillation
T2 sequence (P37268 whole entry): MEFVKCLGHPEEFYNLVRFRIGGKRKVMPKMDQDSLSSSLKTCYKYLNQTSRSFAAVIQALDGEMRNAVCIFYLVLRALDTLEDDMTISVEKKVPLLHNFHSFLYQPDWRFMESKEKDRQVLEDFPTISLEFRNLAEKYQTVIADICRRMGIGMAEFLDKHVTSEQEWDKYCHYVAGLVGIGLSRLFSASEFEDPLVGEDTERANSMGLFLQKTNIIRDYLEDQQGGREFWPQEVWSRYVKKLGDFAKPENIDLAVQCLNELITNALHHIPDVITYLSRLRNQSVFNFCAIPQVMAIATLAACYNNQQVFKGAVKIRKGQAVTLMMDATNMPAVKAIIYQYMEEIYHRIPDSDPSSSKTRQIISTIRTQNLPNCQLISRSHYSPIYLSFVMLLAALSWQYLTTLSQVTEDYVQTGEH

NCI-H460 = test: Cytotoxicity against human NCI-H460 cells after 4 days by MTT assay; type: cell-based; conditions: NCI-H460, 96 h
Summary of the method: (§1)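 Cell lines from the National Cancer Institute, grown in RPMI-1640 with 10% FBS and 2 mM L-glutamine at 37 °C, 5% CO2. Seeded 5000 cells/well with compound half-log serially diluted (0.316 mM to 0.1 pM). Incubated 4 days. Viability read by MTT. IC50 from dose-response fit of OD data.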

MCF7 = test: Cytotoxicity against human MCF7 cells after 4 days by MTT assay; type: cell-based; conditions: MCF7, 96 h; summary of the method: as §1
Staphylococcus aureus = test: Inhibition of staphyloxanthin biosynthesis in Staphylococcus aureus isolate Pig1 after 72 hrs by spectrophotometry; type: functional, organism-based; conditions: isolate Pig1, PIG1, 72 h
Summary of the method: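 Bacteria were grown in Todd-Hewitt broth with compound for 72 h, in duplicate. Cells were then centrifuged and washed twice in PBS. Pigment was extracted with MeOH and read by OD at 450 nm. IC50 came from a dose-response fit of the OD data.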

SF-268 = test: Cytotoxicity against human SF268 cells after 4 days by MTT assay; type: cell-based; conditions: SF-268, 96 h; summary of the method: as §1

| SMILES | Ki [1] | IC50 (Squalene synthase) | IC50 (NCI-H460) | IC50 (MCF7) | IC50 (Staphylococcus aureus) | IC50 (SF-268) |
| --- | --- | --- | --- | --- | --- | --- |
| CN(CCCc1cccc(Oc2ccccc2)c1)C(=O)CP(=O)(O)O | 0.91 µM | 1 µM | > 300 µM | > 300 µM | 8.6 µM | > 300 µM |
| O=C(CP(=O)(O)O)NCCc1cccc(Oc2ccccc2)c1 | 1.5 µM | 6.2 µM | > 300 µM | > 300 µM | 3 µM | > 300 µM |
| O=C(CS(=O)(=O)O)NCCCc1cccc(Oc2ccccc2)c1 | 0.81 µM | > 30 µM | > 300 µM | > 300 µM | 15 µM | > 300 µM |
| O=C(CP(=O)(O)O)N(O)CCCc1cccc(Oc2ccccc2)c1 | 0.32 µM | 30 µM | > 300 µM | > 300 µM | 0.11 µM | > 300 µM |
| O=C(CCCCc1cccc(Oc2ccccc2)c1)CP(=O)(O)O | > 7 µM | 20 µM | 191 µM | 135 µM | 28 µM |  |
| O=C(CP(=O)(O)O)OCCCc1cccc(Oc2ccccc2)c1 | 5.7 µM | > 30 µM | 86 µM | 69 µM | > 500 µM |  |
| O=P(O)(O)CS(=O)(=O)NCCCc1cccc(Oc2ccccc2)c1 | > 7 µM | > 30 µM | > 300 µM | > 300 µM | > 500 µM | > 300 µM |
| O=C(O)CC(=O)NCCCc1cccc(Oc2ccccc2)c1 | > 7 µM | > 30 µM | 306 µM | 283 µM | 200 µM | 306 µM |
| O=C(CP(=O)(O)O)NCCCc1cccc(Oc2ccc(Cl)c(Cl)c2)c1 | 0.03 µM | 0.74 µM | > 300 µM | > 300 µM | 0.04 µM | > 300 µM |
| Cc1ccc(-c2ccc(CCCN(O)C(=O)CP(=O)(O)O)cc2)cc1 | > 7 µM | > 30 µM | 284 µM | 266 µM | 4.1 µM |  |
| O=C(CP(=O)([O-])[O-])NCCCc1cccc(Oc2ccccc2)c1.[K+].[K+] |  | 0.53 µM | > 300 µM | > 300 µM | 0.008 µM | > 300 µM |
| O=C(CP(=O)(O)O)NCCCc1ccc(-c2ccccc2)cc1 | 0.81 µM | > 30 µM | > 300 µM | > 300 µM | 5 µM | > 300 µM |
| CC(C)(C(=O)NCCCc1cccc(Oc2ccccc2)c1)P(=O)(O)O | 0.96 µM | 0.52 µM | > 300 µM | > 300 µM | > 500 µM | > 300 µM |
| O=C(CP(=O)(O)O)N(O)CCCc1cccc(Oc2ccc(Cl)c(Cl)c2)c1 | 0.32 µM | 1.6 µM | > 300 µM | > 300 µM | 0.042 µM | > 300 µM |
| O=C(CP(=O)(O)O)NCCCCc1cccc(Oc2ccccc2)c1 | 5.3 µM | > 30 µM | > 300 µM | > 300 µM | 35 µM | > 300 µM |
| O=C(CP(=O)(O)O)NCCCc1cccc(Oc2ccc(Cl)cc2)c1 | 0.07 µM | 1.1 µM | > 300 µM | > 300 µM | 0.028 µM | > 300 µM |
| O=C(NO)C(CCCc1cccc(Oc2ccccc2)c1)P(=O)(O)O (stereo not drawn) | 4.1 µM | 0.3 µM | > 300 µM | > 300 µM | 4.2 µM | > 300 µM |
